Laboratory results published in PMC7249612 (Biochemistry, 2016).

Tests used:
LoxA [1] = assay: LoxA secondary product profile; assay type: biochemical, Pseudomonas aeruginosa; settings: 10 μM substrate; for times slower relative to the Kcat with AA: pH 7.0
LoxA [2] = assay: LoxA substrate preference; assay type: biochemical, Pseudomonas aeruginosa; settings: initial rate at 10 μM substrate, pH 7.0, relative to AA
In short: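 His6-tagged LoxA was expressed in E. coli BL21(DE3), purified on Ni-NTA, and dosed by iron content. About 7 nM enzyme started each reaction. Each fatty acid substrate was C18 HPLC-purified and used at 10 μM in 25 mM HEPES pH 7.0 without Triton X-100. Initial rate of conjugated diene formation was followed at 234 nm (ε 25000 M−1cm−1) and expressed relative to the AA rate.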

[3] = tested on: P. aeruginosa biofilm growth; assay: Abiotic microtiter biofilm assay; assay type: cell-based, Pseudomonas aeruginosa; settings: 1 μg LoxA protein added to loxA mutant or wild-type bacteria
In short: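 Wild-type PAO1 and loxA::Tn strains were grown overnight in Luria broth at 37 °C with 225 rpm shaking. Cultures were diluted 1:30 in minimal essential medium in 96-well plates, with or without 1 μg recombinant LoxA protein. Plates were incubated 24 h at 37 °C without agitation. Medium was removed, biofilms were washed and stained with crystal violet, and growth was read as absorbance at 550 nm.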

[4] = tested on: P. aeruginosa biofilm growth on human airway epithelial cells; assay: Biotic biofilm assay on airway epithelial cells; assay type: cell-based, Pseudomonas aeruginosa; settings: recombinant protein delivered to airway epithelial cells
In short: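 16HBE human bronchial epithelial cells were seeded at 7.4×10^4 per 6.5 mm transwell and polarized at air-liquid interface for 7 days. Cells were rinsed in MEM, and washed bacteria (wild-type PAO1 or loxA::Tn) were added at MOI 25–30. After 1 h, apical medium was replaced with MEM + 0.4% L-arginine for 5 h at 37 °C. Recombinant LoxA was added apically in MEM at increasing doses. Biofilms were released with 0.1% Triton X-100 and serially diluted for CFU/ml. Three experiments were run.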

## CCCCC[C@H](O)/C=C/C=C\C/C=C\C/C=C\CCCC(=O)O [15-HETE]
LoxA [1]
  times slower relative to the Kcat with AA: 100,000 times

## CCCCCC(/C=C/C=C\C/C=C\C/C=C\CCCC(=O)O)OO (stereo not drawn) [15-HpETE, 15-hydroperoxyeicosatetraenoic acid]
LoxA [1]
  times slower relative to the Kcat with AA: 10,000 times

## CCCCC/C=C\C/C=C\C/C=C\C/C=C\CCCC(=O)O [AA, arachidonic acid]
LoxA [2]
  % AA Rate (10 μM): 100%
LoxA [1]; Kcat of LoxA with AA set to 1, unitless
  Relative Kcat: 1

B1: LoxA protein: purified recombinant P. aeruginosa 15-lipoxygenase added to biofilm assays (protein, UniProt Q9I4G8 20-685, looked up)
Lipoxygenase LoxA: NDSIFFSPLKYLGAEQQRSIDASRSLLDNLIPPSLPQYDNLAGKLARRAVLTSKKLVYVWTENFGNVKGVPMARSVPLGELPNVDWLLKTAGVIVELIVNFVASLPASAAAQFERIATGLSGDLEAARQVHEALLEEAKNDPAAAGSLLLRFTELQTRVIAILTRVGLLVDDILKSASNLVTQRGQGDGLNRFRAVFGTLRLPEVADSFRDDEAFAYWRVAGPNPLLIRRVDALPANFPLGEEQFRRVMGADDSLLEAAASRRLYLLDYAELGKLAPSGAVDKLLTGTGFAYAPIALFALGKDRARLLPVAIQCGQDPATHPMFVRPAESESDLYWGWQMAKTVVQVAEENYHEMFVHLAQTHLVSEAFCLATQRTLAPSHPLHVLLAPHFEGTLFINEGAARILLPSAGFIDVMFAAPIQDTQATAGGNRLGFDFYRGMLPESLKARNVDDPLALPDYPYRDDGLLVWNAIRQWAADYVAVYYASDGDVTADVELAAWVGEVIGSGKVAGFRPITGRSQLVEVLTMVIFTASAQHAAVNFPQPSMMTYAPAICAMSAAPAPDSPSGKSEADWLKMMPPTLVALEKVNIYHLLGSVYHGRLGDYRQTGFPYAPVFSDRRVTASGGPLERFQARLKEVEATIRTRNQARRRPYEYLLPSRIPASTNI
[3]
  effect on abiotic biofilm growth: did not alter biofilm growth
[4]
  effect on biotic biofilm growth of loxA transposon mutant: This decrease could be complemented
